The text below walks through data of ChEMBL document CHEMBL4513216, “Probing the Open Global Health Chemical Diversity Library for Multistage-Active Starting Points for Next-Generation Antimalarials” (ACS Infect Dis, 2020).

Each structure is given as a SMILES string.

This data set in a line: Toxicity liver stage against HepG2, at 10uM. The class given is cell-based. On the set-up: test concentration 10 uM, cell line HepG2-A16-CD81EGFP. The conditions noted are these: human, HepG2-A16-CD81EGFP cells; read-out: INHIBITION
The method in brief: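 Uninfected HepG2-A16-CD81EGFP cells, 3 × 10^3 per well, 1536-well, plated on prespotted compound at 10 μM final, parasite-free screening media added to match infected plates; puromycin 10 μM positive, DMSO 0.5% negative; run in parallel with 48 h PbLuc assay at 37 °C, 5% CO2; viability by CellTiter-Glo luminescence, normalized to controls.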
Turning to `CCN(CC)C(=O)CSc1nnc(CCNC(=O)OC(C)(C)C)o1`, the cytotoxicity at 10 µM is 12%.

Take `COC(=O)c1cccc2nc([C@H]3CCN(C4CCN(C)CC4)C3)oc12`: the cytotoxicity at 10 µM is -3.54%.

Take `CNC(=O)[C@@H](C1CCCCC1)N1CCC[C@H]1C(=O)NC1CC1`: the cytotoxicity at 10 µM came out at 5.56%.

With `Cc1c(-c2ccccc2)nc2c(c(C)c(C)n2CCN(C)C)c1N`, the cytotoxicity at 10 µM stood at 24.6%.

On to `O=C(Nc1ncnc2c1CCC2)c1ccc2c(c1)OCO2`, for which the cytotoxicity at 10 µM came to 4.42%.

`O=C1CCCC2(CCN(C(=O)c3cnccn3)CC2)N1`: the cytotoxicity at 10 µM is -12.9%.

Turning to `O=C(NC1CCCC1)c1n[nH]c2c1CNCC2`, the cytotoxicity at 10 µM came to 0.582%.

As to `CC(=O)N1CCCc2sc(C(=O)NC3CC3)nc21`, the cytotoxicity at 10 µM is -132%.

Turning to `O=S(=O)(C1CC1)N1CCC2(CC1)COC(COc1ccccn1)C2` (configuration not stated), the cytotoxicity at 10 µM was found to be 3.35%.

Consider `COCc1ncn2c1CN(C(=O)c1ccc[nH]1)CC2`, for which the cytotoxicity at 10 µM stood at 1.84%.

With `O=C(O)c1nc(SCc2ccc(F)cc2)ncc1Br`, the cytotoxicity at 10 µM is -3.11%.

As for `CC(C)CC(NC(=O)Nc1ccc(F)c(Cl)c1)C(=O)O` (configuration not stated), the cytotoxicity at 10 µM worked out at 8.19%.

Regarding `COc1cccc(CNC(=O)CC2CSc3ncc(C)c(=O)n32)c1` (configuration not stated), the cytotoxicity at 10 µM is 10.4%.

With `Cc1cc2nc(SCC(=O)N3CCCC3)n(C(C)C)c(=O)c2[nH]1`, the cytotoxicity at 10 µM is -7.53%.

As to `CNC(=O)c1cn[nH]c1C1CCCN1C(=O)c1cccnc1` (configuration not stated), the cytotoxicity at 10 µM is -23.3%.

In the case of `O=C(Cc1ccccc1)N1CCOC(c2nc(-c3ncccn3)no2)C1` (configuration not stated), the cytotoxicity at 10 µM is -22.6%.

As for `CN1CCc2nc(C3CCCN(C(=O)CC(C)(C)C)C3)ncc2C1` (configuration not stated), the cytotoxicity at 10 µM is -10.3%.

With `Cc1cc(C(F)(F)F)nc(N(C)Cc2c(C)noc2C)n1`, the cytotoxicity at 10 µM was -13.2%.

For `CS(=O)(=O)c1ccccc1-n1cc(NC(=O)CC(F)(F)F)cn1`, the cytotoxicity at 10 µM is 1.42%.

In the case of `Cc1ccc(OCCN(C)S(=O)(=O)N2CCOCC2)cc1`, the cytotoxicity at 10 µM stood at 0.651%.

With `CC(SCCC(=O)NC(N)=O)c1cccc(F)c1` (configuration not stated), the cytotoxicity at 10 µM amounted to 5.28%.

In the case of `Cc1cc(C)n(CC(C)CNC(=O)CCc2ccco2)n1` (configuration not stated), the cytotoxicity at 10 µM was -1.05%.

`CC(C)OCCCNC(=O)CN1CCN(c2nccs2)CC1`: the cytotoxicity at 10 µM came out at 3.44%.

As to `O=C(NC1CCS(=O)(=O)C1)c1ccc(SCc2cscn2)cc1` (configuration not stated), the cytotoxicity at 10 µM was -1.23%.

For the compound `CCC(CNC(=O)CCn1cncn1)N1CCc2ccccc2C1` (configuration not stated), the cytotoxicity at 10 µM is -137%.

Consider `CNC(=O)c1ccc(NC2CCN(CC(F)(F)F)C2=O)cc1Cl` (configuration not stated), for which the cytotoxicity at 10 µM is -1.13%.

`CC(C)N1CCC(CNC(=O)CCc2cc(F)ccc2F)C1` (configuration not stated): the cytotoxicity at 10 µM is -5.38%.

For the compound `COC(=O)c1cccc(S(=O)(=O)Nc2ccc(F)c(C(N)=O)c2)c1`, the cytotoxicity at 10 µM was 8.67%.

Regarding `CN1CCC(C(=O)N2CCC(=Cc3cccc(F)c3)CC2)CC1=O` (configuration not stated), the cytotoxicity at 10 µM was -2.19%.

In the case of `CCS(=O)(=O)NC1CCCN(Cc2ccn(C)c(=O)c2)C1` (configuration not stated), the cytotoxicity at 10 µM was -1.82%.

Take `COC(=O)N1CCC(Nc2ccc(Cl)c(C#N)n2)C1` (configuration not stated): the cytotoxicity at 10 µM is -3.44%.

For `CC(C)NC(=O)NCc1ccccc1NS(=O)(=O)c1ccccc1`, the cytotoxicity at 10 µM was determined as 9.6%.

Regarding `CCNC(=O)NCc1ccnc(N(C)C)n1`, the cytotoxicity at 10 µM is -0.786%.

Take `COc1cc(C2(C(=O)NCCn3ccnc3)CCCC2)ccc1C`: the cytotoxicity at 10 µM amounted to 8%.

For `O=C(c1cc2c([nH]c1=O)CCC2)N1CCCC1c1ccccc1` (configuration not stated), the cytotoxicity at 10 µM was -5.76%.

Regarding `Cn1c(C(=O)N2CCC(C(N)=O)C2)c(Cl)c2ccccc21` (configuration not stated), the cytotoxicity at 10 µM stood at 2.03%.

For the compound `CC(CCO)Nc1cccc(C(F)(F)F)n1` (configuration not stated), the cytotoxicity at 10 µM is -2.8%.

Turning to `CN(C)C(CNC(=O)c1ccc(-n2cnnn2)cc1)c1ccccc1Cl` (configuration not stated), the cytotoxicity at 10 µM is -8.16%.

Regarding `NC(=O)c1ccc(CNCC2CCN(CCO)CC2)cc1`, the cytotoxicity at 10 µM is -9.93%.

In the case of `CCOC(=O)c1nc(CN2CCC(NC(=O)C(C)C)CC2)cs1`, the cytotoxicity at 10 µM was -2.98%.

Turning to `O=C(c1c[nH]c2ncccc12)N1CCC(COc2ccccc2)CC1`, the cytotoxicity at 10 µM was determined as 14.4%.

Consider `CC(=O)NCc1ccc(C(=O)Nc2ccc3c(c2)C(=O)NC3)cc1`, for which the cytotoxicity at 10 µM came to 0.202%.

Turning to `CC(=O)Nc1cc(CN(C)C)ccc1C`, the cytotoxicity at 10 µM is -1.89%.

Take `CC1c2cccn2CCN1C(=O)CCc1nc(C2CC2)no1` (configuration not stated): the cytotoxicity at 10 µM is -2.13%.

Take `Cc1nc(C(C)C)sc1C(=O)NCC(C)(C)N1CCOCC1`: the cytotoxicity at 10 µM is -6.47%.

Consider `CCNC(=O)NC(=O)CN1CCOC(c2cccc(Br)c2)C1` (configuration not stated), for which the cytotoxicity at 10 µM was 1.83%.

With `Cn1cccc(NC(=O)N2CCC(Cc3ccccc3)C2)c1=O` (configuration not stated), the cytotoxicity at 10 µM was found to be 11.9%.

Regarding `CN(CC(F)(F)F)C(=O)CNC(=O)Cc1ccc(O)cc1Cl`, the cytotoxicity at 10 µM was -1.11%.

Take `CN1CCCC1CNC(=O)c1nnn(-c2ccc(F)cc2)c1C1CC1` (configuration not stated): the cytotoxicity at 10 µM is -15.9%.

On to `Cc1cc(NS(=O)(=O)c2ccccc2F)ccc1-n1cccc1C(=O)O`, for which the cytotoxicity at 10 µM is -5.67%.

Consider `O=C1[C@@H]2C[C@H](O)CCN2C(=O)CN1CCSc1ccccn1`, for which the cytotoxicity at 10 µM is -2.96%.

With `CCC(C)N(Cc1cccnc1)Cc1cc2c(cc1OC)OCO2` (configuration not stated), the cytotoxicity at 10 µM amounted to 3.17%.

In the case of `O=C(NCCc1cscn1)c1coc(CN2CCOCC2)c1`, the cytotoxicity at 10 µM was -3.7%.

Consider `COCc1nc(C2CC2)nn1-c1cccc(F)c1`, for which the cytotoxicity at 10 µM is 2.64%.

With `Cc1nc(C(=O)N2CCC(c3nnc(Cn4ccnc4)n3C)CC2)cs1`, the cytotoxicity at 10 µM was -127%.

As to `CCn1c(N)nc2cc(C(=O)NCCc3ccncc3)cnc21`, the cytotoxicity at 10 µM was determined as 1.22%.

Take `Cc1ccc(CN2C[C@@H](C(=O)O)[C@H](c3ccccn3)C2)o1`: the cytotoxicity at 10 µM is -3.88%.

As to `Cc1csc(CNc2ccc(-c3nc(C4CC4)no3)cn2)n1`, the cytotoxicity at 10 µM is -16.2%.

`Cc1nc2c(c(N[C@H](C(N)=O)C(C)C)n1)Cc1ccccc1OC2`: the cytotoxicity at 10 µM came to 4.71%.

With `O=C(NCCc1cccnc1)c1cn(CCN2CCNCC2)nn1`, the cytotoxicity at 10 µM is -7.82%.

Consider `Cc1nc(C)c(CC(=O)N2C[C@@H](C(=O)O)[C@H](c3ccncc3)C2)s1`, for which the cytotoxicity at 10 µM was -127%.

On to `CCC[C@@H]1CN(Cc2ccccc2-c2ccco2)C[C@H]1NC(C)=O`, for which the cytotoxicity at 10 µM was found to be 20.9%.

As to `COc1cccn(CC(=O)N(C)Cc2ccoc2)c1=O`, the cytotoxicity at 10 µM is -9.93%.

On to `Cc1ccccc1CSc1nc(N)cc(N2CCOC(C(N)=O)C2)n1` (configuration not stated), for which the cytotoxicity at 10 µM stood at 5.27%.

`Cc1oc(C(=O)O)cc1S(=O)(=O)Nc1ccc(Cl)cc1F`: the cytotoxicity at 10 µM is -0.354%.

Consider `NC(=O)c1cc(C2CCCN(C(=O)CCc3ccccn3)C2)n[nH]1` (configuration not stated), for which the cytotoxicity at 10 µM is -8.47%.

In the case of `CC(=O)N1CCN(C(=O)Nc2cnc3c(cnn3C(C)C)c2)CC1`, the cytotoxicity at 10 µM was -0.192%.

Consider `CC(C)c1nc(C2CCCN(C(=O)CCCn3ccnc3)C2)no1` (configuration not stated), for which the cytotoxicity at 10 µM was -17.2%.

Take `O=C(CCc1ccccc1)N1CC(n2cncn2)C1`: the cytotoxicity at 10 µM is -15.7%.

For `CN(C)c1cc(CNC(=O)c2ccccc2S(C)(=O)=O)ccn1`, the cytotoxicity at 10 µM is -10.7%.

`CS(=O)(=O)c1cccc(C(N)c2ccccc2)c1` (configuration not stated): the cytotoxicity at 10 µM is -19.3%.

As for `CC(Cc1ccc(Cl)cc1)NC(=O)Nc1cnn(CC(N)=O)c1` (configuration not stated), the cytotoxicity at 10 µM was -5.86%.

`Cc1csc(N2CCN(C(=O)NCCNc3ncccn3)CC2)n1`: the cytotoxicity at 10 µM was -18.8%.

In the case of `CCOCC(O)CN1CCN(C(=O)C2CCCC2)CC1` (configuration not stated), the cytotoxicity at 10 µM was -13%.

Regarding `Cc1ccc(N2CCCC(NCc3cccs3)C2)nn1` (configuration not stated), the cytotoxicity at 10 µM was -33%.

Consider `Cc1ccc(N2CCCC(NCc3ccc4c(c3)OCCO4)C2)nn1` (configuration not stated), for which the cytotoxicity at 10 µM was -20.1%.

As to `CCc1ccsc1C(=O)N1CCN(CCN2C(=O)CCC2=O)CC1`, the cytotoxicity at 10 µM is -3.82%.

In the case of `Cc1csc(C2CCCCN2C(=O)CN(C)C(C)C)n1` (configuration not stated), the cytotoxicity at 10 µM was -3.62%.

In the case of `Cc1nn(C)c(N(C)C)c1CNCc1ccc(C(=O)N(C)C)cc1`, the cytotoxicity at 10 µM is -9.55%.

Regarding `c1ccc(CCCN2CCOC(Cn3cccn3)C2)cc1` (configuration not stated), the cytotoxicity at 10 µM was found to be 9.11%.

Turning to `CC1CN(C(=O)CN(Cc2ccco2)Cc2cccs2)CCO1` (configuration not stated), the cytotoxicity at 10 µM was -7.68%.

With `O=C(c1nn(-c2ccccc2F)cc1O)N1CCCC1`, the cytotoxicity at 10 µM is -4.99%.

`Cc1ccc(-c2nnc(CN3CCOC(Cn4cccn4)C3)o2)cc1` (configuration not stated): the cytotoxicity at 10 µM is -8.06%.

On to `CC1CN(c2ccc(CNC(=O)c3ccn(C)c(=O)c3)cn2)CCO1` (configuration not stated), for which the cytotoxicity at 10 µM was 2.82%.

On to `CC(C)n1ccnc1CN1CCCN(C(=O)COC2CCCC2)CC1`, for which the cytotoxicity at 10 µM is -0.602%.

For `O=c1n(CCSCc2ccccc2F)nc2ccccn12`, the cytotoxicity at 10 µM worked out at 0.168%.

Turning to `CNC(=O)[C@@H](C1CC1)N1CCC[C@H]1C(=O)NCC(C)C`, the cytotoxicity at 10 µM is -2.45%.

As for `CNC(=O)[C@@H]1CC[C@@H]2[C@@H](CCN2Cc2cn(C)c3ccccc23)O1`, the cytotoxicity at 10 µM amounted to 10.7%.

As for `CC(C)NC1CCc2c(ccc(=O)n2CCN2CCCC2=O)C1` (configuration not stated), the cytotoxicity at 10 µM is 9.52%.

As for `c1cc(CN2CC[C@@H]3[C@@H](CO[C@H]3CN3CCOCC3)C2)cs1`, the cytotoxicity at 10 µM is -1.19%.

On to `FC1(F)CCN(Cc2cccnc2)CC12CCN(c1cnccn1)C2` (configuration not stated), for which the cytotoxicity at 10 µM worked out at 2.6%.

With `Cc1ncsc1CN1C[C@H](OCc2ccncc2)[C@H]2OCCC[C@H]21`, the cytotoxicity at 10 µM was -139%.

As for `O=C(CCn1c(C(F)(F)F)cc2cccnc21)N1CCOCC1`, the cytotoxicity at 10 µM was -22.6%.

For the compound `OC(CN1CCN(Cc2ccccc2)CC1)C1CC1` (configuration not stated), the cytotoxicity at 10 µM came out at 3.3%.

Consider `O=C([C@H]1COC[C@H]2CN(C3CCOCC3)C[C@H]21)N1CCC(F)CC1`, for which the cytotoxicity at 10 µM is -112%.

Take `O=C(O)c1cc(C=Cc2ccccc2)ncn1`: the cytotoxicity at 10 µM stood at 5.17%.

As for `Cc1oc(C(C)C)cc1C(=O)N1C[C@@H]2CC[C@H]1CN(S(=O)(=O)N(C)C)C2`, the cytotoxicity at 10 µM was -127%.
